≈ marks a conversion by molar mass, not a printed value. Calls of active or inactive are those of the source. No cut-off for these calls is given here.
Assays:
[1] = tested on: Oculimacula yallundae; test: Antifungal activity against Oculimacula yallundae assessed as inhibition of radial growth on potato dextrose; format: functional, organism-based
In short: (§1)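 Radial growth inhibition on potato dextrose or Czapek agar across 100-0.1 mg L-1. ED50 calculated for each compound.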

[2] = tested on: Fusarium graminearum; test: Antifungal activity against Fusarium graminearum assessed as inhibition of radial growth on potato dextrose; format: functional, organism-based; in short: as §1
[3] = tested on: Podosphaera fuliginea; test: Fungicidal activity against Podosphaera fuliginea inoculated in […] placed in growth room after 24 hr incubation assessed as direct protection after 6 to 10 days; format: functional
[4] = tested on: Cercospora beticola; test: Antifungal activity against Cercospora beticola assessed as inhibition of radial growth on potato dextrose; format: functional, organism-based; in short: as §1
[5] = tested on: Uromyces appendiculatus; test: Fungicidal activity against Uromyces appendiculatus inoculated in Phaseolus vulgaris placed in growth room after 24 hr incubation assessed as direct protection after 6 to 10 days; format: functional
In short: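 Bean plants grown at 22 ± 1 °C, 80 ± 10% RH. Compound in acetone/water (1:4 v/v) with Tween 20 (0.4 mg mL-1) was sprayed on leaves until moist at 100 to 0.001 mg L-1. One day later leaves were inoculated with U. appendiculatus uredospores (1 × 10^5 spores mL-1), held 24 h at 22 ± 2 °C and 100% RH, then moved to the growth room. Scored at 6, 8 and 10 days as MIC.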

[6] = tested on: Bipolaris maydis; test: Antifungal activity against Cochliobolus heterostrophus assessed as inhibition of radial growth on potato dextrose; format: functional, organism-based; in short: as §1
[7] = tested on: Uromyces appendiculatus; test: Fungicidal activity against Uromyces appendiculatus inoculated in Phaseolus vulgaris placed in growth room after 24 hr incubation assessed as disease cure after 24 hr of inoculation; format: functional
In short: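 Bean rust curative test with the same plants, spray formulation (acetone/water 1:4 with Tween 20), 100 to 0.001 mg L-1 range and U. appendiculatus inoculum (1 × 10^5 spores mL-1). Compound applied 24 h after inoculation. Read-out expressed as MIC.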

[8] = tested on: Botrytis cinerea; test: Antifungal activity against Botryotinia fuckelianaassessed as inhibition of radial growth on potato dextrose; format: functional, organism-based; in short: as §1
[9] = tested on: Pyrenophora teres; test: Antifungal activity against Pyrenophora teres assessed as inhibition of radial growth on potato dextrose; format: functional, organism-based
[10] = tested on: Ustilago maydis; test: Antifungal activity against Ustilago maydis assessed as inhibition of radial growth on potato dextrose; format: functional, organism-based; conditions: Mycosarcoma maydis
[11] = target: T1, Lanosterol 14-alpha demethylase (Mycosarcoma maydis, UniProt P49602); test: Inhibition of 14alpha-demethylase Ustilago maydis ATCC 14826 assessed as reduction in 14alpha-methylfecosterol; conditions: read-out: I50 (converted)
T1 sequence (P49602 whole entry): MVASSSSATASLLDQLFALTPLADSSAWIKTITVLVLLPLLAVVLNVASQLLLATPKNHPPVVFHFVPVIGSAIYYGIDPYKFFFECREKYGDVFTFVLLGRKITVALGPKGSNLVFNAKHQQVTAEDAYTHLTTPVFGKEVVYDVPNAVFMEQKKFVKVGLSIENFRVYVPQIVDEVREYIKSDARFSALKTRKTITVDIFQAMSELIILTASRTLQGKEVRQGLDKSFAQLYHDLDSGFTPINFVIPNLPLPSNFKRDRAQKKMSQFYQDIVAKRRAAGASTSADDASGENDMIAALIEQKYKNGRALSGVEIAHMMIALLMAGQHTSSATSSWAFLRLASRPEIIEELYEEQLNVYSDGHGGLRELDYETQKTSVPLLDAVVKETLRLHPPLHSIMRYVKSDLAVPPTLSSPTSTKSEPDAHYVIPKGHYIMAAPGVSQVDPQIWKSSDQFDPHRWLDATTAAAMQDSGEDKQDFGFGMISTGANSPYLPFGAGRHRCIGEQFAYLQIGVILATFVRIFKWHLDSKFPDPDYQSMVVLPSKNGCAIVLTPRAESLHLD
In short: (§2)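 Actively growing broth cultures of U. maydis ATCC 14826 were incubated 18 h with increasing compound concentrations. Sterols were then extracted and analysed, and 14α-demethyl and 14α-methyl sterols quantified.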

[12] = target: T2, Lanosterol 14-alpha demethylase (Mycosarcoma maydis) (UniProt P49602); test: Inhibition of 14alpha-demethylase Ustilago maydis ATCC 14826 assessed as reduction in ergosterol; in short: as §2
T2 sequence (whole entry): T1 sequence (P49602 whole entry)

[13] = target: T2, Lanosterol 14-alpha demethylase (Mycosarcoma maydis); test: Inhibition of 14alpha-demethylase Ustilago maydis ATCC 14826 assessed as reduction in ergosta-5,7-dien-3-ol; in short: as §2
[14] = tested on: Podosphaera fuliginea; test: Fungicidal activity against Podosphaera fuliginea inoculated in […] placed in growth room after 24 hr incubation assessed as disease cure after 24 hr of inoculation; format: functional

SMILES | EC50 [1] | EC50 [2] | MIC [3] | EC50 [4] | MIC [5] | EC50 [6] | MIC [7] | EC50 [8] | EC50 [9] | EC50 [10] | IC50 [11] | inhibition [12] | inhibition [13] | MIC [14]
COc1ccc(COCC(Cn2cncn2)c2ccc(Cl)cc2Cl)cc1 (racemic) | 0.35 µg/mL (≈ 0.892 µM) | 10 µg/mL (≈ 25.5 µM) | 35 µg/mL (≈ 89.2 µM) | 0.1 µg/mL (≈ 0.255 µM) | 30 µg/mL (≈ 76.5 µM) | 0.15 µg/mL (≈ 0.382 µM) | 12 µg/mL (≈ 30.6 µM) | 1 µg/mL (≈ 2.55 µM) | 0.45 µg/mL (≈ 1.15 µM) | 0.07 µg/mL (≈ 0.178 µM) |  |  |  | 
Clc1ccc([C@@H](COCc2ccccc2)Cn2cncn2)c(Cl)c1 | 0.6 µg/mL (≈ 1.66 µM) | 13 µg/mL (≈ 35.9 µM) | 100 µg/mL (≈ 276 µM) | 0.18 µg/mL (≈ 0.497 µM) | 50 µg/mL (≈ 138 µM) | 0.25 µg/mL (≈ 0.69 µM) |  | 1.3 µg/mL (≈ 3.59 µM) | 0.35 µg/mL (≈ 0.966 µM) | 0.09 µg/mL (≈ 0.248 µM) |  |  |  | 
N#CCCOCC(Cn1cncn1)c1ccc(Cl)cc1Cl (racemic) | 20 µg/mL (≈ 61.5 µM) | 32 µg/mL (≈ 98.4 µM) | 60 µg/mL (≈ 185 µM) | 4 µg/mL (≈ 12.3 µM) | 250 µg/mL (≈ 769 µM) | 8.5 µg/mL (≈ 26.1 µM) |  | 18 µg/mL (≈ 55.4 µM) | 32 µg/mL (≈ 98.4 µM) | 4 µg/mL (≈ 12.3 µM) |  |  |  | 
OCCCOCC(Cn1cncn1)c1ccc(Cl)cc1Cl (racemic) | 2.5 µg/mL (≈ 7.57 µM) | 75 µg/mL (≈ 227 µM) | > 100 µg/mL | 1.7 µg/mL (≈ 5.15 µM) | > 200 µg/mL | 1.3 µg/mL (≈ 3.94 µM) |  | 70 µg/mL (≈ 212 µM) | 8 µg/mL (≈ 24.2 µM) | 1 µg/mL (≈ 3.03 µM) |  |  |  | 
Clc1ccc(C(COCc2ccccc2)Cn2cncn2)c(Cl)c1 (racemic) | 0.35 µg/mL (≈ 0.966 µM) | 5 µg/mL (≈ 13.8 µM) | 50 µg/mL (≈ 138 µM) | 0.2 µg/mL (≈ 0.552 µM) | 30 µg/mL (≈ 82.8 µM) | 0.18 µg/mL (≈ 0.497 µM) | 35 µg/mL (≈ 96.6 µM) | 1.6 µg/mL (≈ 4.42 µM) | 0.7 µg/mL (≈ 1.93 µM) | 0.14 µg/mL (≈ 0.386 µM) |  |  |  | 
Clc1ccc(COCC(Cn2cncn2)c2ccc(Cl)cc2Cl)c(Cl)c1 (racemic) | 0.65 µg/mL (≈ 1.51 µM) | 12 µg/mL (≈ 27.8 µM) | 10 µg/mL (≈ 23.2 µM) | 0.18 µg/mL (≈ 0.417 µM) | 30 µg/mL (≈ 69.6 µM) | 0.28 µg/mL (≈ 0.649 µM) |  | 1 µg/mL (≈ 2.32 µM) | 0.35 µg/mL (≈ 0.812 µM) | 0.09 µg/mL (≈ 0.209 µM) |  |  |  | 
C=CCOC[C@@H](Cn1cncn1)c1ccc(Cl)cc1Cl | 0.28 µg/mL (≈ 0.897 µM) | 10 µg/mL (≈ 32 µM) | 90 µg/mL (≈ 288 µM) | < 0.1 µg/mL | 25 µg/mL (≈ 80.1 µM) | 0.18 µg/mL (≈ 0.577 µM) |  | 1.5 µg/mL (≈ 4.8 µM) | 1.5 µg/mL (≈ 4.8 µM) | 0.09 µg/mL (≈ 0.288 µM) | 897 nM | Active | Active | 
Clc1ccc(C(COCc2ccc(-c3ccccc3)cc2)Cn2cncn2)c(Cl)c1 (racemic) | 0.5 µg/mL (≈ 1.14 µM) | > 200 µg/mL | 10 µg/mL (≈ 22.8 µM) | 0.18 µg/mL (≈ 0.411 µM) | 28 µg/mL (≈ 63.9 µM) | 0.18 µg/mL (≈ 0.411 µM) |  | 2.8 µg/mL (≈ 6.39 µM) | 0.55 µg/mL (≈ 1.25 µM) | 0.03 µg/mL (≈ 0.0684 µM) |  |  |  | 6 µg/mL (≈ 13.7 µM)
Clc1ccc(C(COCc2cccc(Oc3ccccc3)c2)Cn2cncn2)c(Cl)c1 (racemic) | 5 µg/mL (≈ 11 µM) | > 200 µg/mL | 12 µg/mL (≈ 26.4 µM) | 0.14 µg/mL (≈ 0.308 µM) | 50 µg/mL (≈ 110 µM) | 150 µg/mL (≈ 330 µM) |  | 8 µg/mL (≈ 17.6 µM) | 0.85 µg/mL (≈ 1.87 µM) | 0.16 µg/mL (≈ 0.352 µM) |  |  |  | 
Clc1ccc(C(COC/C=C/c2ccccc2)Cn2cncn2)c(Cl)c1 (racemic) | 1.3 µg/mL (≈ 3.35 µM) | 40 µg/mL (≈ 103 µM) | 10 µg/mL (≈ 25.8 µM) | 0.2 µg/mL (≈ 0.515 µM) | 140 µg/mL (≈ 361 µM) | 0.18 µg/mL (≈ 0.464 µM) |  | 3 µg/mL (≈ 7.73 µM) | 0.47 µg/mL (≈ 1.21 µM) | 0.1 µg/mL (≈ 0.258 µM) |  |  |  | 
Clc1ccc(C(COCc2ccc(OCc3ccccc3)cc2)Cn2cncn2)c(Cl)c1 (racemic) | 0.5 µg/mL (≈ 1.07 µM) | > 200 µg/mL | 10 µg/mL (≈ 21.4 µM) | 0.2 µg/mL (≈ 0.427 µM) | 35 µg/mL (≈ 74.7 µM) | 0.15 µg/mL (≈ 0.32 µM) |  | 3.5 µg/mL (≈ 7.47 µM) | 0.22 µg/mL (≈ 0.47 µM) | 0.14 µg/mL (≈ 0.299 µM) |  |  |  | 
O=[N+]([O-])c1ccc(COCC(Cn2cncn2)c2ccc(Cl)cc2Cl)cc1 (racemic) | 0.18 µg/mL (≈ 0.442 µM) | > 200 µg/mL | 10 µg/mL (≈ 24.6 µM) | 0.09 µg/mL (≈ 0.221 µM) | 43 µg/mL (≈ 106 µM) | 0.15 µg/mL (≈ 0.368 µM) |  | 2.8 µg/mL (≈ 6.88 µM) | 0.75 µg/mL (≈ 1.84 µM) | 0.08 µg/mL (≈ 0.196 µM) |  |  |  | 
Clc1ccc(C(COCc2ccc(OCc3cccc(OCc4ccccc4)c3)cc2)Cn2cncn2)c(Cl)c1 (racemic) | 1.8 µg/mL (≈ 3.13 µM) | > 200 µg/mL |  | 0.9 µg/mL (≈ 1.57 µM) | 140 µg/mL (≈ 244 µM) |  |  | 25 µg/mL (≈ 43.5 µM) | 1.3 µg/mL (≈ 2.26 µM) | 0.2 µg/mL (≈ 0.348 µM) |  |  |  | 
